Activity, survival and inhibition data for 1 molecule are collected here from ChEMBL document CHEMBL3085690, “Naturally occurring antimicrobial peptide OH-CATH30 selectively regulates the innate immune response to protect against sepsis” (J Med Chem, 2013).

Calls of active or inactive are those of the source. The calls are words filed in the database; no cut-off is given here. Peptide text beside a SMILES is read from it.

Data set [1] deals with BMDM. The experiment in a line: Induction of CXCL5 mRNA up-regulation in mouse BMDM at 20 ug/ml after 3 hrs by qRT-PCR analysis. It is filed as functional. The method, boiled down: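 Murine BMDMs stimulated with peptide, then target mRNA quantified by qRT-PCR. Expression normalized to GAPDH, with untreated cells set to 1.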
On the technique in general: Real-time PCR tracks product formation cycle by cycle.

Data set [2] deals with Mus musculus. The experiment in a line: Stimulation of innate immune response in Kunming mouse infected with Pseudomonas aeruginosa ATCC 27853 assessed as reduction of bacterial burden in peritoneal lavage by measuring survival rate at 10 mg/kg, ip administered 5 hrs before bacterial infection measured up to 7 days. In kind it is functional, organism-based. More on the design: dose 10 mg/kg. The method, boiled down:
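Peptide at 10 mg/kg ip was given 5 h before ip challenge with E. coli 25922 (2.5 × 10^8 CFU), P. aeruginosa 27853 (8 × 10^7 CFU) or S. aureus 25923 (2 × 10^8 CFU) per mouse. Viable bacteria were counted in peritoneal lavage collected in 2 mL of cold saline (n = 7, 6 and 8 respectively; unpaired t test). Survival was recorded for up to 7 days.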

For data set [3], the system named is Mus musculus. Nature of the data set: Stimulation of innate immune response in Kunming mouse assessed as protection against CLP-induced mortality by measuring survival rate at 10 mg/kg, ip administered 12 hrs before bacterial infection measured up to 7 days. It is filed as functional. Particulars: route intraperitoneal.
Data set [4] deals with Mus musculus. Nature of the data set: Stimulation of innate immune response in Kunming mouse assessed as protection against drug-resistant Staphylococcus aureus-induced mortality by measuring survival rate at 10 mg/kg, ip administered 5 hrs before bacterial infection measured up to 7 days. As to conditions: route intraperitoneal. In kind it is functional. Summed up:
(§1)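 Female Kunming mice (18−22 g) were dosed ip in sterile saline at 10 mg/kg, 5 h before ip challenge with clinical drug-resistant isolates: E. coli (n = 12), P. aeruginosa (n = 10) or S. aureus (n = 15). Survival was recorded for up to 7 days, with checks every 6 h and euthanasia by CO2 at the humane end point.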

Data set [5] has as its system Mus musculus. Nature of the data set: Stimulation of innate immune response in Kunming mouse assessed as protection against drug-resistant Escherichia coli-induced mortality by measuring survival rate at 10 mg/kg, ip administered 5 hrs before bacterial infection measured up to 7 days. It is filed as functional. Particulars: route intraperitoneal. Summed up:
as §1

The nature of data set [6]: Increase of CXCL2 production in mouse BMDM after 6 hrs by ELISA in presence of NFkappaB inhibitor Bay11-7082. In kind it is functional.
For data set [7], the system named is BMDM. Nature of the data set: Increase of CXCL2 production in mouse BMDM after 6 hrs by ELISA in presence of KN-62. It is filed as functional. In general terms: In an ELISA, binding on a coated surface is turned into a signal by an enzyme label.
The nature of data set [8]: Increase of CXCL2 production in mouse BMDM after 6 hrs by ELISA in presence of p38 MAPK inhibitor SB-202190. It is filed as functional.
For data set [9], the system named is BMDM. The experiment in a line: Increase of CXCL2 production in mouse BMDM after 6 hrs by ELISA in presence of WRW4. It is filed as functional.
Data set [10] has as its system BMDM. The experiment in a line: Increase of CXCL2 production in mouse BMDM after 6 hrs by ELISA in presence of pertussis toxin. In kind it is functional. Summed up: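 BMDMs (bone marrow cells in RPMI 1640 with 10% FCS and 20% L929-conditioned medium) were preincubated 30 min with pertussis toxin (100 ng/mL), then stimulated with peptide for 6 h. CXCL2 in the supernatant was measured by ELISA. Mean ± SEM from three independent experiments, unpaired t test.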

Data set [11] deals with RAW264.7. The experiment in a line: Downregulation of TLR4/MD2 complex in plasma membrane in mouse RAW264.7 cells relative to LPS. It is filed as functional. Summed up: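 RAW 264.7 cells in DMEM with 10% FCS, exposed 30 min to peptide (20 μg/mL) or LPS (1 μg/mL). Washed in ice-cold PBS, stained with PE anti-mouse TLR4/MD2 (2 μg/mL) for 30 min on ice. Surface complex measured by flow cytometry.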

For data set [12], the system named is RAW264.7. The experiment in a line: Inhibition of LPS-induced IL-6 production in mouse RAW264.7 cells 2 to 50 ug/ml after 6 hrs by ELISA. It is filed as functional, cell-based.
The subject of data set [13] is Mus musculus. Nature of the data set: Stimulation of innate immune response in bacteria infected Kunming mouse assessed as eradicate invading bacteria at 10 mg/kg, ip after 8 hrs. Also on record: dose 10 mg/kg. In kind it is functional, organism-based.
Data set [14] relates to Mus musculus. The experiment in a line: Stimulation of innate immune response in neutropenic Kunming mouse infected with Pseudomonas aeruginosa ATCC 27853 assessed as reduction of bacterial burden in peritoneal lavage at 10 mg/kg, ip relative to control. It is filed as functional. Also on record: scale not given: the % may be the effect or the level left. Particulars: route intraperitoneal. Summed up: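 Mice were made neutropenic with cyclophosphamide ip, 150 mg/kg on day 0 and 100 mg/kg on day 3. Peptide was given ip at 10 mg/kg 5 h before ip bacterial infection on day 5 (n = 10). Viable bacteria in the peritoneal cavity were counted 8 h after inoculation, and groups were compared by unpaired t test.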

In data set [15] the test system is Mus musculus. The experiment in a line: Stimulation of innate immune response in neutropenic Kunming mouse infected with Pseudomonas aeruginosa ATCC 27853 assessed as increase of number of neutrophils and inflammatory monocytes in peritoneal lavage at 10 mg/kg, ip up to 24 hrs. In kind it is functional, organism-based. Also on record: dose 10 mg/kg. Summed up:
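Mice were made neutropenic with ip cyclophosphamide, 150 mg/kg on day 0 and 100 mg/kg on day 3. They were then injected ip with peptide at 10 mg/kg. Peritoneal cells were collected up to 24 h afterwards and typed by flow cytometry after GR1/F4/80 staining.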

Data set [16] deals with Mus musculus. Nature of the data set: Stimulation of innate immune response in Kunming mouse assessed as increase of monocytes/macrophages in peritoneal lavage at 10 mg/kg, ip after 5 hrs. In kind it is functional, organism-based. More on the design: dose 10 mg/kg. The method, boiled down:
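Female Kunming mice were given peptide ip at 10 mg/kg. At 5 h, peritoneal cells were recovered by lavage with 2 mL PBS and counted. Cells were stained with anti-F4/80-PE and GR1-FITC for 30 min at room temperature and typed by flow cytometry: neutrophils GR1+/F4/80−, resident monocytes/macrophages GR1−/F4/80+, inflammatory monocytes GR1+/F4/80+. Data are mean ± SD from three mice, unpaired t test.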

In data set [17] the test system is Mus musculus. The experiment in a line: Stimulation of innate immune response in Kunming mouse assessed as increase of IL-1beta level in peritoneal lavage at 10 mg/kg, ip after 5 hrs. Also on record: dose 10 mg/kg. It is filed as functional, organism-based. The method, boiled down:
(§2)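 Female Kunming mice (18−22 g) received a single ip injection of peptide at 10 mg/kg in sterile saline. Peritoneal lavage was collected in 2 mL of cold sterile saline 5 h later, and cytokines and chemokines were measured by ELISA. Data are mean ± SD from four mice, compared by unpaired t test.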

Data set [18] has as its system Mus musculus. The experiment in a line: Stimulation of innate immune response in Kunming mouse assessed as increase of CCL2 level in peritoneal lavage at 10 mg/kg, ip after 5 hrs. It is filed as functional, organism-based. More on the design: dose 10 mg/kg. The method, boiled down: as §2
Data set [19] relates to Mus musculus. Nature of the data set: Stimulation of innate immune response in Kunming mouse assessed as increase of CXCL2 level in peritoneal lavage at 10 mg/kg, ip after 5 hrs. It is filed as functional, organism-based. More on the design: dose 10 mg/kg. Summed up:
as §2

In data set [20] the test system is Mus musculus. The experiment in a line: Stimulation of innate immune response in Kunming mouse assessed as increase of IL-1Ra level in peritoneal lavage at 10 mg/kg, ip after 5 hrs. It is filed as functional, organism-based. Also on record: dose 10 mg/kg. Summed up:
as §2

Data set [21] concerns RAW264.7. Nature of the data set: Induction of H2O2 production in mouse RAW264.7 cells. It is filed as functional, cell-based.
A short description of data set [22]: Cytotoxicity against mouse BMDM at 5 to 20 ug/ml by LDH release assay. Background: LDH in the medium is a marker of cell lysis.
The next data set has as its system PBMC. The experiment in a line: Increase of cytokine production in human PBMC by qRT-PCR analysis. In kind it is functional, cell-based.
For data set [23], the system named is BMDM. Nature of the data set: Increase of TNFalpha protein level in mouse BMDM at 20 ug/ml after 18 hrs by ELISA. In kind it is functional. The method, boiled down:
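Bone marrow-derived macrophages (RPMI 1640, 10% FCS, 20% L929-conditioned medium) stimulated with peptide for 18 h. Cytokines and chemokines in culture supernatant quantified by sandwich ELISA. Mean ± SD from three independent experiments, unpaired t test.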

As to `CC[C@H](C)[C@H](NC(=O)[C@@H](NC(=O)[C@H](CCCNC(=N)N)NC(=O)[C@@H]1CCCN1C(=O)[C@H](CCCCN)NC(=O)[C@H](CCCCN)NC(=O)[C@H](Cc1ccccc1)NC(=O)[C@H](Cc1ccccc1)NC(=O)[C@H](CCCCN)NC(=O)[C@H](CCCCN)NC(=O)[C@H](C)NC(=O)[C@H](CCCNC(=N)N)NC(=O)[C@H](CCCCN)NC(=O)[C@H](CCCCN)NC(=O)[C@@H](NC(=O)[C@H](CO)NC(=O)[C@H](CC(N)=O)NC(=O)[C@H](CCCCN)NC(=O)[C@H](CC(C)C)NC(=O)[C@H](CCCCN)NC(=O)[C@H](CCCCN)NC(=O)[C@H](Cc1ccccc1)NC(=O)[C@H](Cc1ccccc1)NC(=O)[C@@H](N)CCCCN)C(C)C)C(C)C)C(=O)NCC(=O)N[C@H](C(=O)N[C@@H](CO)C(=O)N[C@H](C(=O)N1CCC[C@H]1C(=O)N[C@@H](Cc1ccccc1)C(=O)O)[C@@H](C)CC)C(C)C` (H-KFFKKLKNSVKKRAKKFFKKPRVIGVSIPF-OH), the outcome with BMDM [1], in the data set on Mus musculus [2], in the data set on BMDM [7], with BMDM [9], in the data set on Mus musculus [16] and in the data set on Mus musculus [18] was Active. For the same molecule, the result with Mus musculus [19], with Mus musculus [20] and in the data set with PBMC was Active. Moreover, the survival at 10 mg/kg came to 70% in the data set with Mus musculus [3], 63% in the data set with Mus musculus [4] and 92.5% in the data set on Mus musculus [5]. The Activity in data set [6] was 1000 pg/mL; in data set [8] it was 464.9 pg/mL; in the data set with RAW264.7 [11] it was 20%; in the data set with Mus musculus [14] it was 40%; in data set [22], “Non-toxic”. The outcome in the data set on BMDM [10], in the data set on Mus musculus [13], with Mus musculus [15], in the data set with Mus musculus [17], in the data set on RAW264.7 [21] and in the data set on BMDM [23] was inactive. The inhibition result in the data set on RAW264.7 [12] was “Active”.
